Source: PubChem (several laboratories)
Lmaj promast – inhibitors of Leishmania major promastigote growth; Leishmania major promastigotes, resazurin fluorescence viability; inhibition, % at 10 µM; hit rate 9% among 200,000; AID 1063; in the data active = inhibition above about 50%;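 also: promastigotes grown with compound for 44 hours at 28 °C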
Dynein cargo inh – blocks dynein driven cargo transport along microtubules | 3617.4 mouse cells, GR-EGFP nuclear translocation imaging; test concentration mostly 20 µM; stimulated with dexamethasone, 1 µM; active compounds read low | z-score, hits read low | hit rate 0.47% among 220,000;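 active = plate z-score of nuclear minus cytoplasmic receptor signal below a set negative limit, without overly bright fluorescence or cell loss, cut at about -3.5 in these data, passing the limit was not always enough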;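 also: z-score of nuclear minus cytoplasmic ring GR-EGFP intensity difference per well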
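Schedule: 48 h induction, then 1 h compound, then 30 min agonist, 37 °C. Buffer or medium: tetracycline-free induction medium containing charcoal-stripped FBS. Reagent: 1.0 µM final dexamethasone stimulus. Evaluation: nuclear versus cytoplasmic GR-EGFP signal, averaged per well. Signal: high-content fluorescence imaging after fixation.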
HCT116 bCat-KO – beta-catenin-lacking colon tumor cell growth suppression. hit rate 1.5% among 140,000. HCT116 beta-catenin knockout viability, CellTiter-Glo, 60 h; active compounds read low. viability, % at 10 µM;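 active = viability at or under a set limit, the compound median less 4 SD, cut at about 6% in these data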
PTEN del growth – suppresses growth of cells with PTEN deletion | HCT116 PTEN-null viability, CellTiter-Glo, 60 h; active compounds read low | viability, % at 10 µM | hit rate 1.2% among 140,000;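 active = viability at or below a set limit, 4 SD under the median of all tested compounds, cut at about 3.7% in these data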;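 also: PTEN knockout HCT116 line with beta catenin targeted HCT116 as companion control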
Autophagy mod – alters autophagy in cells. MEF GFP-LC3 puncta imaging; test concentration mostly 10 µM. calls only at 10 µM (by protocol). hit rate 0.98% among 190,000. AID 463193;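 active = percentage of spot-positive cells more than 3 SD above its plate mean, without a fluorescence outlier flag or 80% toxicity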
Large screens that a line does not name were inactive. Sampled rows, rich in hits. Any-hit rate of the full collection: about 9.2%.

CCN(CC)Cc1cc(NC2=NS(=O)(=O)c3ccccc32)ccc1OC(=O)c1ccccc1	Lmaj promast 98
O=C1C=C(Nc2ccccc2)c2ccccc2C1=O	Lmaj promast 99.9 (no result: HCT116 bCat-KO, PTEN del growth)
CCCCC(NC(C)=O)c1nc2ccccc2n1CCCC (centres undefined)	none
O=C(N/N=C\c1cc(Cl)ccc1O)c1ccc(S(=O)(=O)N2CCCCC2)cc1	Lmaj promast 98
CCOC(=O)C1(Cc2ccccc2)CCN(Cc2cnn(C(C)C)c2)CC1	none (no result: HCT116 bCat-KO, PTEN del growth)
CCOC(=O)c1ccc(NC(=O)c2cccc(S(=O)(=O)N3c4ccccc4CC3C)c2)s1 (centres undefined)	Lmaj promast 99
COc1ccc(C)cc1-n1nnnc1SCC(=O)Nc1cc(C)on1	none
N#CCc1nnc2n1-c1ccccc1CCC2	none
CC(C)(C)c1ccc(OCCCNC2CCCC2)cc1	Lmaj promast 99 (no result: HCT116 bCat-KO, PTEN del growth)
C=CCn1c(C)cc(C(=O)CSc2nc3ccccc3[nH]2)c1C	Lmaj promast 70
COc1ccccc1NC(=S)N(Cc1ccccc1)Cc1cccnc1	none (no result: HCT116 bCat-KO, PTEN del growth)
OCCNc1c2ccccc2nc2ccccc12	Lmaj promast 100 (no result: HCT116 bCat-KO, PTEN del growth)
CCOP(=O)(OCC)c1nc(-c2ccc(C)cc2)oc1NCc1ccccc1	Lmaj promast 79
CCOc1cc2nc(-c3ccc(OC)c(OC)c3)nc(NCCCN3CCOCC3)c2cc1OC	Lmaj promast 54
COc1ccccc1OCC(=O)OC/C(O)=C(\C#N)c1nc2ccccc2[nH]1	HCT116 bCat-KO 5.5, PTEN del growth 2.2
COc1cccc(OC)c1OCC(C)CNCC1CCCO1 (centres undefined)	Lmaj promast 85
COc1cc(C(=O)NCCc2c[nH]c3ccccc23)ccc1OCc1c(C)noc1C	none (no result: HCT116 bCat-KO, PTEN del growth)
CCOc1ccc(-c2cn(-c3ccc(OC)cc3)c(SC)n2)cc1	Lmaj promast 51.4
C=CCSc1nnc(NC(=O)c2cccc(S(=O)(=O)N(C)c3ccccc3)c2)s1	Lmaj promast 63.2
c1ccc(NC2=NCCCCS2)cc1	none
CC1(C)C(O)=C(c2nc3ccccc3[nH]2)C(=N)N1c1ccccc1	Lmaj promast 82
OC(CN1CCN(c2ccccn2)CC1)Cn1c2ccccc2c2ccccc21 (centres undefined)	Lmaj promast 100
Cc1cc(CN2CCCC(CO)(Cc3cccc(Cl)c3)C2)n[nH]1 (centres undefined)	none (no result: HCT116 bCat-KO, PTEN del growth)
Fc1cccc(/C=N/Nc2nc3ccccc3[nH]2)c1	Lmaj promast 83 (no result: HCT116 bCat-KO, PTEN del growth)
CCOC(=O)N1CCN(S(=O)(=O)c2ccc(C(=O)Nc3nc4c(s3)CC(C)CC4)cc2)CC1 (centres undefined)	HCT116 bCat-KO 1.5, PTEN del growth 1.2, Autophagy mod active
O=C(/C=C/Nc1ccc([N+](=O)[O-])cc1)c1ccc(Br)cc1	Autophagy mod active
CCCOc1ccc(CNC(=S)NCc2ccc(OC(C)C)cc2)cc1	none
O=C(CCc1ccc(O)cc1)N/N=C/c1coc2ccccc2c1=O	none (no result: Lmaj promast, HCT116 bCat-KO, PTEN del growth, Autophagy mod)
COc1cc(/C=C2\SC(c3ccc(C)cc3)=NC2=O)ccc1O	Lmaj promast 99.7
O=C(COc1ccc(/C=N/NC(=O)c2cc3ccccc3o2)cc1Br)Nc1ccccc1	HCT116 bCat-KO 1.8, PTEN del growth 3.5
COc1ccc(C2C=C(c3ccc(F)cc3)NC(=S)N2)cc1OC (centres undefined)	none (no result: HCT116 bCat-KO, PTEN del growth)
COc1ccc(OC)c(NS(=O)(=O)c2ccc(N3CCCC3=O)cc2)c1	Autophagy mod active
CCOc1cc(/C=C/C(=O)c2ccc(C)cc2)ccc1OCC(=O)N(C)C	Lmaj promast 100, HCT116 bCat-KO 1.6, PTEN del growth 1.7
CSc1ncc(Cl)c(C(=O)Nc2sc3c(c2C(=O)NCc2ccco2)CCCC3)n1	Autophagy mod active
Cc1ccc(C2C3=C(CC(C)(C)CC3=O)N=C3c4ccccc4C(=O)C32)cc1 (centres undefined)	Lmaj promast 99
CCn1c(/C=C2/C(=O)N(C)c3ccccc32)nc2ccccc2c1=O	none
CCOC(=O)N1CCC(NC(=O)C(NS(=O)(=O)c2cccc3nsnc23)c2ccccc2)CC1 (centres undefined)	none (no result: HCT116 bCat-KO, PTEN del growth)
Cc1cc(-c2nnc(CCC(=O)NC(Cc3ccccc3)c3ccccc3)o2)no1 (centres undefined)	none (no result: HCT116 bCat-KO, PTEN del growth)
CCOC(=O)C1CN(C(C)(C)C)C(=O)C1=O (centres undefined)	none
Cc1cc(/C=N/O)c(C)n1-c1ccc(Br)cc1	none
CCOC(=O)c1ccc(NC(=O)CSc2nnc(CNC(=O)c3ccccc3F)o2)cc1	Lmaj promast 91.0
O=C(N/N=C/C(Cl)=C/c1ccc([N+](=O)[O-])cc1)C(=O)Nc1cccc(C(=O)O)c1	none (no result: Lmaj promast, HCT116 bCat-KO, PTEN del growth, Autophagy mod)
COc1ccc(CCNC(=O)COC(=O)/C=C/c2ccc(OC)c(OC)c2)cc1	none
Cc1cc(/C=N/NC(N)=S)c(C)n1-c1cccc(Cl)c1	Lmaj promast 94.2 (no result: HCT116 bCat-KO, PTEN del growth)
O=C(Nc1ccc2c(c1)OCO2)C(c1ccc(Cl)cc1)N1CCN(C(=O)c2ccco2)CC1 (centres undefined)	Lmaj promast 50
O=c1c2ccccc2c(C=NCCCN2CCOCC2)c(O)n1Cc1ccc2c(c1)OCO2	Lmaj promast 85.6 (no result: HCT116 bCat-KO, PTEN del growth)
CC(C)(C)C1CCC(C(=O)OCC(=O)c2ccc[nH]2)CC1 (centres undefined)	Lmaj promast 56.9
CCn1cc(C(=O)N2CCN(c3cccc(Cl)c3)CC2)c2cc(OC)c(OC)cc2c1=O	Lmaj promast 92
COC(=O)c1ccc(NC(=S)NC2CC3CCC2C3)cc1 (centres undefined)	Lmaj promast 73.1
COc1ccc(N2CCN(C(=O)CSc3ncccc3-c3nc4ccccc4[nH]3)CC2)cc1	Lmaj promast 58
Cc1cc(NC(=O)CCC(=O)N(Cc2ccccc2)C2(C(=O)NC3CCCCC3)CCCC2)no1	none (no result: HCT116 bCat-KO, PTEN del growth)
N#CC1=C(N)NC(SCC(=O)O)=C(C#N)C12CCCC2	none
Cc1ccc(C)c(NCCC#N)c1	Lmaj promast 53
c1ccc(CCC2CCCCN2Cc2nc(-c3ccc4c(c3)OCO4)no2)nc1 (centres undefined)	none (no result: HCT116 bCat-KO, PTEN del growth)
COc1ccc(OCCSc2nnc(-c3ccoc3C)n2C)cc1	none
Cc1ccccc1NC(=S)N1CCCN(Cc2ccc(F)cc2)C1	Lmaj promast 86 (no result: HCT116 bCat-KO, PTEN del growth)
N#Cc1ccc(CSc2nnc(-c3ccncc3)n2CCc2ccccc2)cc1	Lmaj promast 90
CC1CCN(c2c(NCc3ccc(C(=O)N4c5ccccc5CC4C)cc3)c(=O)c2=O)CC1 (centres undefined)	none (no result: Autophagy mod)
CCCn1c(SCC(=O)Nc2ccccc2-c2ccccc2)nnc1-c1ccoc1C	none
Brc1ccc(/C=N/Nc2ccc3ccccc3n2)cc1	none
CCCC1C(c2ccc(OC)cc2)C(C#N)(C#N)C2(C#N)CC1(N)NC2=O (centres undefined)	none
CCn1c(=O)c(C(=O)Nc2ccsc2C(=O)OC)c(O)c2ccccc21	HCT116 bCat-KO 4.7
CN(C)c1cc[n+](CC(=O)c2ccc(-c3ccccc3)cc2)cc1	Lmaj promast 100 (no result: HCT116 bCat-KO, PTEN del growth)
